Measurements reported in ChEMBL document CHEMBL3804807, “Purine analogs as phosphatidylinositol 4-kinase IIIβ inhibitors” (Bioorg Med Chem Lett, 2016).

Experiments:
[1] = Cytotoxicity against human HeLa cells; format: cell-based
[2] = tested on: Hepatitis C virus; experiment: Antiviral activity against Hepatitis C virus subtype 1b; format: functional, organism-based, Hepacivirus hominis; details: genotype 1b
[3] = tested on: Human rhinovirus sp.; experiment: Antiviral activity against Human rhinovirus; format: functional, organism-based
[4] = organism: Homo sapiens; experiment: Inhibition of PI4K3 alpha (unknown origin) at 10 uM by ADP-Glo assay relative to control
Method in brief: (§1)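 PI4K IIIα and PI4K IIIβ activity read by ADP-Glo assay. Each compound was tested at a single concentration of 10 μM, and residual enzyme activity was expressed relative to control.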

[5] = organism: Homo sapiens; experiment: Inhibition of PI4K3 beta (unknown origin) assessed as residual activity at 10 uM by ADP-Glo assay relative to control; method in brief: as §1
[6] = Inhibition of PI4K3 beta (unknown origin) by ADP-Glo assay; parameters: species or system Homo sapiens
[7] = tested on: Coxsackievirus B3; experiment: Antiviral activity against Human coxsackievirus B3; format: functional, organism-based; details: Enterovirus B

SMILES | EC50 [2] | EC50 [3] | inhibition [4] | Activity [5] | IC50 [6] | EC50 [7] | CC50 [1]
COc1ccc(-n2c(C)nc3c(NCCN4CCOCC4)nc(C)nc32)cc1OC | > 44 µM | 40 µM | < 50% | 14% | 0.91 µM | 8 µM | > 50 µM
COc1ccc(-n2c(C)nc3c(NCCN4CCOCC4)nc(-c4ccsc4)nc32)cc1OC | 23 µM | > 50 µM | < 50% | 46% | – | – | > 50 µM
COc1ccc(-n2c(OC)nc3c(NCCN4CCOCC4)nc(C)nc32)cc1OC | > 44 µM | > 50 µM | < 50% | 86% | – | > 50 µM | > 50 µM
COc1ccc(-n2c(C#Cc3ccccc3)nc3c(NCCN4CCOCC4)nc(C)nc32)cc1OC | 30 µM | > 50 µM | < 50% | 96% | – | > 50 µM | > 50 µM
COc1ccc(Cn2c(C)nc3c(NCCN4CCOCC4)nc(C)nc32)cc1OC | 43 µM | > 50 µM | < 50% | 126% | – | > 50 µM | > 50 µM
COc1ccc(-n2nnc3c(NCCN4CCOCC4)nc(C)nc32)cc1OC | 33 µM | – | < 50% | 31% | – | 26 µM | > 50 µM
COc1ccc(-n2c(C3CC=CCC3)nc3c(NCCN4CCOCC4)nc(C)nc32)cc1OC (centres undefined) | > 44 µM | > 50 µM | < 50% | 75% | – | > 50 µM | > 50 µM
COc1ccc(-n2c(-c3ccc(O)cc3)nc3c(NCCN4CCOCC4)nc(C)nc32)cc1OC | > 44 µM | > 50 µM | < 50% | 125% | – | > 50 µM | > 50 µM
COc1ccc(-n2c(-c3ccsc3)nc3c(NCCN4CCOCC4)nc(C)nc32)cc1OC | > 44 µM | > 50 µM | < 50% | 94% | – | > 50 µM | > 50 µM
COc1ccc(-n2c(-c3ccc(C#N)cc3)nc3c(NCCN4CCOCC4)nc(C)nc32)cc1OC | > 44 µM | > 50 µM | < 50% | 97% | – | > 50 µM | > 50 µM
COc1ccc(-n2ccc3c(NCCN4CCOCC4)ncnc32)cc1OC | 22 µM | – | < 50% | 74% | – | > 50 µM | > 50 µM
COc1ccc(-n2c(C(F)(F)F)nc3c(NCCN4CCOCC4)nc(C)nc32)cc1OC | > 44 µM | > 50 µM | < 50% | 99% | – | > 50 µM | > 50 µM
COc1ccc(-n2c(CO)nc3c(NCCN4CCOCC4)nc(C)nc32)cc1OC | > 44 µM | – | < 50% | 62% | – | > 50 µM | > 50 µM
COc1ccc(-n2c(-c3ccc(C=O)cc3)nc3c(NCCN4CCOCC4)nc(C)nc32)cc1OC | > 44 µM | > 50 µM | < 50% | 138% | – | > 50 µM | > 50 µM
COc1ccc(-n2c(-c3ccc(F)cc3)nc3c(NCCN4CCOCC4)nc(C)nc32)cc1OC | > 44 µM | > 50 µM | < 50% | 78% | – | > 50 µM | > 50 µM
COc1ccc(-n2c(I)nc3c(NCCN4CCOCC4)nc(C)nc32)cc1OC | 20 µM | > 50 µM | < 50% | 38% | – | 40 µM | > 50 µM
COc1ccc(-n2c(C3CCCCC3)nc3c(NCCN4CCOCC4)nc(C)nc32)cc1OC | > 44 µM | > 50 µM | < 50% | 79% | – | > 50 µM | > 50 µM
COc1ccc(-n2c(C(C)C)nc3c(NCCN4CCOCC4)nc(C)nc32)cc1OC | > 44 µM | – | < 50% | 65% | – | > 50 µM | > 50 µM
COc1ccc(-n2nnc3c(NCCN4CCOCC4)ncnc32)cc1OC | 32 µM | – | < 50% | 41% | – | > 50 µM | > 50 µM
COc1ccc(-n2c(-c3ccc(CO)cc3)nc3c(NCCN4CCOCC4)nc(C)nc32)cc1OC | > 44 µM | > 50 µM | < 50% | 103% | – | > 50 µM | > 50 µM
COc1ccc(-n2c(-c3ccc(OCc4ccccc4)cc3)nc3c(NCCN4CCOCC4)nc(C)nc32)cc1OC | > 44 µM | 9.6 µM | < 50% | 112% | – | – | 26 µM

Compounds with a lower EC50 [2], results first:

EC50 [2] | EC50 [3] | inhibition [4] | Activity [5] | IC50 [6] | EC50 [7] | SMILES | CC50 [1]
15 µM | 3.3 µM | < 50% | 36% | – | 14 µM | COc1ccc(-n2c(C)nc3c(NCCN4CCOCC4)nc(-c4cccnc4)nc32)cc1OC | > 50 µM
3.9 µM | 3 µM | < 50% | 97% | – | 9.9 µM | COc1ccc(-n2c(C)nc3c(NCCN4CCOCC4)nc(-c4ccc(C#N)cc4)nc32)cc1OC | > 50 µM
10 µM | 16 µM | < 50% | 33% | – | 9 µM | COc1ccc(-n2c(C)nc3c(NCCN4CCOCC4)nc(I)nc32)cc1OC | > 50 µM
11.5 µM | – | < 50% | 26% | – | 34 µM | COc1ccc(-n2cnc3c(NCCN4CCOCC4)nc(C)nc32)cc1OC | > 50 µM
13 µM | 26 µM | < 50% | 18% | 1.91 µM | > 50 µM | C#Cc1nc(NCCN2CCOCC2)c2nc(C)n(-c3ccc(OC)c(OC)c3)c2n1 | > 50 µM
6.7 µM | 25 µM | < 50% | 17% | 5.2 µM | 11 µM | COc1ccc(-n2c(Br)nc3c(NCCN4CCOCC4)nc(C)nc32)cc1OC | > 50 µM
1.3 µM | 3 µM | < 50% | 18% | 2.37 µM | 1.8 µM | COc1ccc(-n2c(C)nc3c(NCCN4CCOCC4)nc(-c4ccc(O)cc4)nc32)cc1OC | > 50 µM
5.9 µM | 9.3 µM | < 50% | 14% | 2.14 µM | 1.6 µM | COc1ccc(-n2c(C)nc3c(NCCN4CCOCC4)nc(-c4cccc(NC(C)=O)c4)nc32)cc1OC | > 50 µM
5 µM | 9 µM | < 50% | 67% | – | > 50 µM | COc1ccc(-n2c(C)nc3c(NCCN4CCOCC4)nc(-c4cccc(Cl)c4)nc32)cc1OC | > 50 µM
4.4 µM | 3.4 µM | < 50% | 66% | – | 27 µM | COc1ccc(-n2c(C)nc3c(NCCN4CCOCC4)nc(-c4ccc(F)cc4)nc32)cc1OC | > 50 µM
6 µM | 8 µM | < 50% | 58% | – | 5 µM | COc1ccc(-n2c(C)nc3c(NCCN4CCOCC4)nc(C#Cc4ccccc4)nc32)cc1OC | 48 µM
